# Source: PubChem BioAssay
# GSIS activator – GLuc luminescence reporter in INS-1E cells, primary screen for activators of glucose-dependent secretion of insulin | INS-1E GLuc reporter insulin secretion, 2-3 h | activation, % at 16.6 µM | 370,000 tested, 0.61% active | AID 743287;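 active = lowest replicate activation of at least 40%, so every replicate reaches that level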;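 note: 0% = median of neutral control wells and 100% = median of IBMX positive control wells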
# S100A4 MyoIIA – inhibitors of human S100A4 binding to myosin IIA peptide. P26447. S100A4/TAMRA-MyoIIA peptide fluorescence polarization. inhibition, % at 10.7 µM. 360,000 tested, 0.14% active. AID 652163;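 active = mean inhibition of at least 70% across replicates, with every replicate also reaching that level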
# Target sequence (P26447 whole entry, looked up): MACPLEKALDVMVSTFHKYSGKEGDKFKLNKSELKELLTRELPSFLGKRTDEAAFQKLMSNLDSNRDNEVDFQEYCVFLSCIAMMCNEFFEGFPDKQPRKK
#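 Material: S100A4 monomer protein / Buffer or medium: 50 mM HEPES pH 7.2, 10 mM CaCl2, 100 mM KCl / Times: 5 min incubation before reading / Benchmarks: neutral control DMSO, positive control TFP / Reagent: labelled myosin peptide probe, 5 nM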
# SIRT5 block – blocks human SIRT5 desuccinylation of peptide; Q9NXA8; Purified SirT5, succinyl-peptide AMC, trypsin-coupled fluorescence; inhibition, % at 15 µM; 330,000 tested, 1.1% active; in the data active = inhibition above about 15%
# PDI turbidity – blocks human protein disulfide isomerase activity; P07237; PDI insulin aggregation turbidity, A650, 90 min; inhibition, % at 10 µM; 350,000 tested, 0.052% active;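 active = mean inhibition across replicates of 30% or more, whatever share of single replicates reach that level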
# Target sequence (P07237 whole entry, looked up): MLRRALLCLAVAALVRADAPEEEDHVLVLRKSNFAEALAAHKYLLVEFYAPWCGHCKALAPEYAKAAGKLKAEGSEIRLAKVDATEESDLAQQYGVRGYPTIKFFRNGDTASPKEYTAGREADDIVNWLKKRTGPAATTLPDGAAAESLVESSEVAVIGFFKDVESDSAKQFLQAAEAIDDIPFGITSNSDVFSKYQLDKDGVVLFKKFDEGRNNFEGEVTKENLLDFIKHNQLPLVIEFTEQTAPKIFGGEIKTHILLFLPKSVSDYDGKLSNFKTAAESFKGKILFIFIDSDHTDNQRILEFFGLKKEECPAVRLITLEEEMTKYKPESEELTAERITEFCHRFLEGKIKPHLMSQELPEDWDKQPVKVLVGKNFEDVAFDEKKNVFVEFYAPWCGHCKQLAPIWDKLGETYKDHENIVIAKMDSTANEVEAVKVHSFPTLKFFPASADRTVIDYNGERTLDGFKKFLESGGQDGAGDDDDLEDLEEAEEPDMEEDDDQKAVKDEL
# ERp5 inh – blocks human ERp5 reductase activity on insulin | ERp5 insulin aggregation, absorbance 650 nm, 90 min | inhibition, % at 9.99 µM | 350,000 tested, 0.05% active | AID 651711;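 active = mean replicate inhibition above about 25%, with every replicate also reaching it, limit read from the data, passing the limit was not always enough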
# * = called active by the depositor; . = no result given; ! = a repeat was not active. This is a sample that favours compounds with a hit; in the whole collection about 1.5% have one here.
SMILES,GSIS activator,S100A4 MyoIIA,SIRT5 block,PDI turbidity,ERp5 inh
Cc1cccc(NC(=O)c2nc[nH]c2C(=O)NC[C@H](C)O)c1,-3,9,27*,4,0
CN(C)CC(=O)N1[C@@H](CO)[C@H](c2ccccc2)C12CN(CC1CC1)C2,3,.,.,.,.
COc1ccccc1NC(=O)N1CC(=O)N2[C@H](C1)[C@H](c1ccc(-c3ccc(C)cc3)cc1)[C@@H]2CO,-18,17,-3,.,5
Clc1nc2c(-c3ccccc3)nnn2c2ccccc12,4,4,0,7,-3
C[C@H]1CN(C)C(=O)Cc2cc(N)ccc2O[C@@H]1CN(C)C(=O)OC(C)(C)C,8,.,.,.,.
N#C[C@@H]1[C@H](c2ccc(C#Cc3cccc(F)c3)cc2)[C@@H](CO)N1C(=O)C1CC1,7,0,-1,.,1
N/C(=N\OC(=O)c1ccccc1Br)c1cccc([N+](=O)[O-])c1,41*,-4,-9,18,-4
COC(=O)CSc1nc2c(c(=O)[nH]c(=O)n2C)n1CCC(C)C,.,.,.,-2,.
C[C@H](CO)N1C[C@H](C)[C@@H](CN(C)S(=O)(=O)c2ccc(F)cc2)Oc2ccc(NC(=O)CCN3CCOCC3)cc2C1=O,17,11,15*!,-33,-1
Cc1ccccc1S(=O)(=O)/N=C(/c1ccccc1)N1CCOCC1,1,0,16*,-5,-3
CCOC(=O)c1c(N)c(C#N)c2n1CCCC2,71*,.,.,-1,.
C[C@@H]1CN([C@H](C)CO)C(=O)Cc2cc(NC(=O)Cc3ccccc3)ccc2O[C@H]1CN(C)C(=O)Nc1ccc(F)cc1,5,4,-5,.,10
Cc1ccc(CN2CC(=O)N3[C@@H](CO)[C@H](c4ccc(-c5ccccc5F)cc4)[C@@H]3C2)cc1,-12,-11,15*,.,-1
Cc1ccc(-c2ccc([C@H]3[C@@H](CO)N4CCCCN(S(=O)(=O)c5cccc(C)c5)C[C@H]34)cc2)cc1,.,0,19*,.,-6
Oc1c(N=NC(=S)Nc2ccccc2F)c2ccccc2n1Cc1ccccc1,.,0,12,3,3
C[C@@H]1CN([C@H](C)CO)C(=O)c2cc(C#CC3CCCCC3)cnc2O[C@@H]1CN(C)S(=O)(=O)c1ccccc1,-41,-1,15,.,4
Cc1ccc(S(=O)(=O)Nc2ccc(C(=O)NCCCn3ccnc3)cc2)cc1[N+](=O)[O-],44*,-19,0,-13,-8
N#C[C@H]1[C@H](c2ccc(-c3ccccc3)cc2)[C@H](CO)N1C(=O)Cc1ccccc1,2,5,15*,.,0
C[C@@H]1CN([C@@H](C)CO)C(=O)Cc2cc(NC(=O)CCN3CCOCC3)ccc2O[C@@H]1CN(C)CC1CCCCC1,20,18,-12,.,-2
CCC(=O)N1[C@H](CO)[C@H](c2ccc(-c3ccccc3OC)cc2)C12CN(C(C)=O)C2,-10,2,-4,.,1
C[C@@H]1CN([C@H](C)CO)S(=O)(=O)c2ccc(C3=CCCCC3)cc2O[C@@H]1CN(C)C(=O)Nc1ccc2c(c1)OCO2,-13,-3,15*,.,3
CN1CCCCC(NC(=O)c2ccccc2)C1=O (stereo not drawn),117*,1,.,.,4
CCOc1cc(/C=C/C(=O)Nc2ccc(C(=O)NCCN(CC)CC)cc2)ccc1OCC(C)C,68*,-5,-5,-4,3
COc1ccc2[nH]c(=O)c(CN(CCO)C(=O)c3ccccc3F)cc2c1,67*,1,-10,0,-2
COC(=O)c1cc(C)nc2c1C(=O)C(=O)C=C2N1CCOCC1,8,-9,6,2,63*
SMILES,GSIS activator,S100A4 MyoIIA,SIRT5 block,PDI turbidity,ERp5 inh
Cc1nn(C)c(C)c1CCC(=O)N1CCCC(C(=O)c2cccc(OC(C)C)c2)C1 (stereo not drawn),4,-4,-2,-9,1
O=C(Nc1cccc(S(=O)(=O)N2CCOCC2)c1)C1CCCC1,-6,2,1,-2,-8
C[C@@H]1CN([C@@H](C)CO)C(=O)c2cc(C#CC3CCCCC3)cnc2O[C@@H]1CN(C)S(=O)(=O)c1ccccc1,-23,-3,16*,.,29*
Nn1c(C2CCCCC2)nc2ccccc2c1=O,50*,-3,-9,-3,0
O=S(=O)(NCc1ccccc1)c1ccc(S(=O)(=O)N2CCCCC2)cc1,49*,.,.,-6,.
COc1ccc(C(=O)C2CCCN(S(=O)(=O)C(C)C)C2)c(C)c1 (stereo not drawn),-1,8,25*,0,4
C/C(=N/NC(=O)c1ccc(Br)s1)c1ccncc1,50*,-4,-1,-11,3
C[C@H](NC(=O)C[C@H]1C=C[C@@H](NC(=O)C2CC2)[C@@H](CO)O1)c1ccccc1,0,5,5,.,5
O=C(Nc1ccccc1C(=O)N/N=C/c1ccccc1)c1ccco1,93*,3,-2,-14,1
COCC(=O)N1[C@H](CO)[C@@H](c2ccccc2C2=CCCCC2)[C@@H]1C#N,6,9,-2,.,-2
COc1cccc(S(=O)(=O)N(C)C[C@@H]2Oc3ncc(C#CC(C)C)cc3C(=O)N([C@@H](C)CO)C[C@@H]2C)c1,-4,5,-3,.,2
c1ccc(CCn2nnc3ccccc32)cc1,22,-7,20*,-4,0
C[C@H](NC(=O)C[C@@H]1CC[C@@H]2[C@H](COc3ccc(NC(=O)C4CCOCC4)cc3C(=O)N2C)O1)c1ccccc1,3,0,-5,.,-5
C[C@@H]1CN([C@H](C)CO)C(=O)c2cc(NC(=O)Nc3cccc4ccccc34)ccc2O[C@H]1CN(C)S(C)(=O)=O,7,-12,1,.,-3
Cc1ccccc1NC(=O)C1c2ccccc2Oc2ccccc21,-3,-6,1,-7,-2
CCCCC(=O)Nc1ccc(C(=O)NNC(=O)CCc2ccccc2)cc1,-3,4,-3,13,3
C[C@@H]1CN([C@H](C)CO)C(=O)c2cc(NC(=O)CCC(F)(F)F)ccc2O[C@H]1CN(C)S(=O)(=O)c1ccc(Cl)cc1,8,-10,-3,.,-3
COc1ccc(NC(=O)Nc2cccc3c2O[C@@H](CN(C)Cc2ccc(C(F)(F)F)cc2)[C@@H](C)CN([C@H](C)CO)C3=O)cc1,-12,-3,21*,.,12
Cc1cc2ccccc2n1CCNC(=O)c1ccc(Br)o1,-9,90*,-1,.,-3
COCCNC(=O)CN1C(=O)NC2(CCCCCC2)C1=O,22,0,17*,-1,4
CN(C)CCN(Cc1ccccc1)C(c1ccnc2ccccc12)c1nnnn1-c1ccc2c(c1)OCCO2 (stereo not drawn),-25,-7,-7,.,-6
CCCNC(=O)N(C)C[C@H]1Oc2cc(C#CC(C)(C)O)ccc2S(=O)(=O)N([C@@H](C)CO)C[C@@H]1C,11,16,0,.,4
Cc1ccc(OCC(=O)NC(C)c2ccccc2)cc1 (stereo not drawn),47*,-6,-4,-11,2
Cc1cc(C)n(CCNC(=O)CCc2nnc(CCc3ccccc3)o2)n1,0,12,15*,-3,-1
